Here are results for nine compounds from PMC6388690 (Journal of medicinal chemistry, 2018).

For data set [1], the system named is MDA-MB-231 cells. In words: Cellular apoptosis assay. The data set is classed as cell-based, human. As to conditions: 48 h. In short, it runs like this: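 MDA-MB-231 cells, 2.5 × 10^5 per well, exposed to DMSO vehicle or test compound (1, 5, 10, 15 or 20 μM) for 48 h. Adherent and floating cells pooled and washed in PBS, then resuspended in PBS with 1% BSA plus Annexin V and dead-cell reagent for 20 min at room temperature. Read immediately on a cell analyzer; mean ± SD, ≥3 independent experiments.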

Data set [2] deals with SK-BR3 cells. In words: MTT cell proliferation assay. In kind it is cell-based, human. In short, it runs like this:
(§1)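 MTT proliferation assay: cells seeded at 1 × 10^4 per well and treated with DMSO or test compound at 0.1, 0.33, 1.0, 3.3 and 10 μM for 72 h. MTT reagent added, then OD 560 nm read after 1 h at 37°C. Quadruplicate wells per concentration.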

Data set [3] concerns MCF-10A cells. In words: Growth inhibition on normal mammary epithelial cells. In kind it is cell-based, human. As to conditions: 48 h. Put shortly: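 Normal mammary epithelial MCF-10A cells treated for 48 h with varying concentrations of test compound or the parent natural product. Mean ± SD of three independent experiments. Student t-test against the parent natural product at the same concentration.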

Data set [4] concerns MDA-MB-231 cells. In words: MTT cell proliferation assay. The data set is classed as cell-based, human. In short, it runs like this: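 MDA-MB-231 cells seeded at 1 × 10^4 per well, then exposed to DMSO vehicle or test compound at 0.1, 0.33, 1.0, 3.3 and 10 μM for 72 h. Proliferation read by MTT reagent, with OD at 560 nm after 1 h at 37°C. Quadruplicate wells per concentration. Mean ± SD of at least three independent experiments; one-way ANOVA across groups.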

The test system of data set [5] is MDA-MB-231 cells. In words: Colony-formation assay. As to conditions: MDA-MB-231, low micromolar concentrations, 2 weeks. The data set is classed as cell-based, human.
Data set [6] has as its system MDA-MB-231 xenograft tumors. In words: MDA-MB-231 orthotopic xenograft tumor growth in nude mice. The data set is classed as in vivo. As to conditions: intraperitoneal; for inhibitory effect on tumor growth compared to vehicle: daily. Put shortly: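 Female nude mice aged 6–8 weeks, kept in a barrier unit on a 12 h light–dark cycle. Freshly harvested MDA-MB-231 cells (1.0 × 106 in 100 μL PBS) injected into the no. 3 mammary fat pad, then mice randomized into 4 groups. Once tumours reached 80–100 mm3, daily ip test compound (10 or 15 mg/kg), parent natural product or vehicle, all dissolved in DMSO. Tumour volume (V = 0.5 × L × W2) and body weight measured daily; mean ± SEM.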

The test system of data set [7] is MCF-7 cells. In words: Colony-formation assay. The data set is classed as cell-based, human. Conditions: MCF-7, low micromolar concentrations, 2 weeks.
The subject of data set [8] is MCF-7 cells. In words: MTT cell proliferation assay. In kind it is cell-based, human. In short, it runs like this: as §1
Data set [9] has as its system cleaved PARP. In words: Western-blot analysis of apoptosis biomarkers. In kind it is cell-based, human. As to conditions: MDA-MB-231, 48 h, dose-dependent. In short, it runs like this:
(§2)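 MDA-MB-231 cells given DMSO or test compound at several concentrations for 48 h, then lysed. Protein measured by Bradford (BSA standard); 40 μg resolved by SDS-PAGE and transferred to NC membrane. Blocked in 5% nonfat milk, then primaries overnight: Bcl-2 1:200, cleaved PARP 1:500, NF-κB 1:1000, Bax 1:1000, β-actin 1:2000. Secondary antibody applied; bands detected by ECL.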

The subject of data set [10] is MDA-MB-468 cells. In words: MTT cell proliferation assay. In kind it is cell-based, human. Put shortly: as §1
The subject of data set [11] is SK-BR3 cells. In words: Colony-formation assay. In kind it is cell-based, human. Conditions: SK-BR3, low micromolar concentrations, 2 weeks.
In data set [12] the test system is Bcl-2 to Bax ratio. In words: Western-blot analysis of apoptosis biomarkers. In kind it is cell-based, human. As to conditions: MDA-MB-231, 48 h. Put shortly: as §2
In data set [13] the test system is NF-κB (p65). In words: Western-blot analysis of apoptosis biomarkers. The data set is classed as cell-based, human. Conditions: MDA-MB-231, 48 h, dose-dependent. Put shortly: as §2
Data set [14] deals with MDA-MB-468 cells. In words: Colony-formation assay. As to conditions: MDA-MB-468, low micromolar concentrations, 2 weeks. In kind it is cell-based, human.
The conditions of data set [15]: 2 equiv of GSH at pH 7.4; cited from earlier work.
Data set [16] concerns MCF-7 and MDA-MB-231 cells. In words: MTT growth inhibition screen in two breast cancer cell lines. Conditions: MCF-7 and MDA-MB-231, MTT. In kind it is cell-based, human. Put shortly:
as §1

Data set [17] is described as follows: Reactivity with GSH monitored by 1H NMR. As to conditions: 37°C, 1.5–2 equiv GSH, pH 7.4, compared to oridonin.
The conditions of data set [18]: microsomes.
The conditions of data set [19]: relatively long time (hours); cited from earlier work.
Data set [20] deals with t(8;21) leukemia. As to conditions: 7.5 and 15 mg/kg; cited from earlier work.

SMILES strings stand for the structures. Structures can show the parent of a compound that is named as a salt.

With `C=CC(=O)N1CC12C(=O)[C@@]13[C@@H]4OC(C)(C)O[C@@]15OC[C@@]1([C@H]([C@@H]5O)C(C)(C)CC[C@@H]1O)[C@@H]3CC[C@H]42` (stereo partly drawn) [Compound 44], the “apoptotic cells (early and late apoptosis together)” value in data set [1] (10 μM) came to 18.2%; in data set [1] (15 μM), 26.8%; in data set [1] (20 μM), 47.6%. In addition, the “suppression of proliferation (dose-dependent)” value in data set [2], in data set [4], in data set [8] and in [10] was “suppressed the proliferation” in each case. In addition, the “growth-inhibitory activity against MCF-10A in comparison to oridonin” value is given as “comparable” in [3] (0–10 μM) and “significantly lower” in data set [3] (15~100 μM). Besides, the “inhibition of colony formation” value in data set [5], in data set [7], in data set [11] and in data set [14] was “significantly inhibit the colony formation” in each case. In addition, the “antitumor efficacy, 44 versus oridonin” value in data set [6] (10 mg/kg) is “comparable efficacy”. For the same compound, the “inhibitory effect on tumor growth compared to vehicle” value in data set [6] (10 mg/kg) and in data set [6] (15 mg/kg) was “significant inhibitory effect” each time. In data set [6] (15 mg/kg, one-way ANOVA p = 0.0023), the “inhibitory effect on tumor growth compared to the oridonin group” value is recorded as “better inhibitory effect”. For the same compound, in data set [9], the “cleaved PARP expression” value is reported as “up-regulation”. In addition, the “ratio of Bcl-2 to Bax” value in data set [12] is “reduced”. Moreover, the “NF-κB (p65) protein expression” value in data set [13] is “down-regulation”.

For `COC(=O)/C=C/C(=O)OC` [dimethyl fumarate], the “half-life with GSH” value in [15] was 50 to 60 min.

Take `C=CCNc1nc2c(s1)CC(C)(C)[C@H]1[C@H](O)[C@]3(O)OC[C@@]21[C@@H]1CC[C@@H]2[C@@H](O)[C@@]13C(=O)C21CN1C(=O)OCC1c2ccccc2-c2ccccc21` (stereo partly drawn) [Compound 42]: the “antiproliferative activity (in words)” value in [16] is listed as “moderate activities”.

In the case of `C=C1C(=O)[C@]23[C@H](OC(=O)[C@H](C)N)[C@H]1CC[C@H]2[C@@]12CO[C@@]3(O)[C@@H](O)[C@@H]1C(C)(C)CC[C@@H]2O.O=C(O)C(F)(F)F` [Compound 14], the “Reactivity / stability of covalent warhead toward GSH (in words)” value in data set [17] is “may enhance the enone’s reactivity”.

As for `C=C1C(=O)[C@@]23[C@@H]4OC(C)(C)O[C@@]25OC[C@@]2([C@H]([C@@H]5O)C(C)(C)CC[C@@H]2O)[C@@H]3CC[C@@H]14` [Compound 20], in data set [17], the “Reactivity / stability of covalent warhead toward GSH (in words)” value is recorded as “slightly weakens the reactivity of the enone”.

`C=CCNc1nc2c(s1)CC(C)(C)[C@H]1[C@H](O)[C@]3(O)OC[C@@]21[C@@H]1CC[C@@H]2[C@@H](O)[C@@]13C(=O)C21CN1` (stereo partly drawn) [Compound 43]: the “antiproliferative activity (in words)” value in [16] is given as “moderate activities”.

For `CC1(C)O[C@@H]2[C@H]3CC[C@H]4[C@@]56CO[C@@](O1)([C@@H](O)[C@@H]5C(C)(C)CC[C@@H]6O)[C@@]24C(=O)C31CN1` (stereo partly drawn) [Compound 25, (2R,3′S,3a′R,3a1′R,6a′R,7′S,11′S,11a′S)-7′,11′-Dihydroxy-5′,5′,8′,8′-tetramethyldecahydro-2′H-spiro[aziridine-2,15′-[6a,11a]-(epoxymethano)[3,3a1]ethanophenanthro[1,10-de][1,3]dioxin]-14’-one], the “microsomal stability compared to oridonin” value in data set [18] is “higher microsomal and plasma stability”.

Regarding `C=C1C(=O)[C@]23[C@H](O)[C@H]1CC[C@H]2[C@@]12CO[C@]3(O)[C@@H](O)[C@@H]1C(C)(C)CC[C@@H]2O` [oridonin], the “stability in strong acidic or basic media” value in data set [19] is given as “not stable”. In addition, in [20], the “inhibition of tumor growth” value is “Inhibition of tumor growth in t(8;21) leukemia murine model (7.5 and 15 mg/kg)”. Besides, the “antitumor efficacy, 44 versus oridonin” value in data set [6] (10 mg/kg) is “comparable efficacy”.

In the case of `CCC(=O)N1CC12C(=O)[C@@]13[C@@H]4OC(C)(C)O[C@@]15OC[C@@]1([C@H]([C@@H]5O)C(C)(C)CC[C@@H]1O)[C@@H]3CC[C@H]42` (stereo partly drawn) [Compound 45], the “antiproliferative activity (in words)” value in data set [16] was “complete loss of activity”.
